The source of these data is ChEMBL document CHEMBL3232793, “Fused heterocyclic compounds bearing bridgehead nitrogen as potent HIV-1 NNRTIs. Part 1: design, synthesis and biological evaluation of novel 5,7-disubstituted pyrazolo[1,5-a]pyrimidine derivatives” (Bioorg Med Chem, 2014).

Each structure is given as a SMILES string. A value given as a limit tells only on which side of the number the result lay.

Data set [1] concerns the target Human immunodeficiency virus type 1 reverse transcriptase (Human immunodeficiency virus 1, UniProt Q72547). In words: Inhibition of recombinant HIV1 reverse transcriptase assessed as inhibition of biotin-dUTP incorporation in to poly [A] x oligo[dT]15 by ELISA. The procedure, abridged:
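Colorimetric kit (Roche) ELISA. Homopolymer template/primer bound to the microplate, with biotin-dUTP as the labelled nucleotide and 4 ng recombinant HIV-1 RT per well. Compounds tested at several concentrations.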
Background: In an ELISA, binding on a coated surface is turned into a signal by an enzyme label.

Data set [2] in a line: Selectivity index, ratio of compound activity for human HeLa cells to EC50 for wild type HIV1. In kind it is toxicity, cell-based. The note with it: read-out: Selectivity Index.
The test system of data set [3] is Human immunodeficiency virus 1. In words: Antiviral activity against NNRTI-resistant HIV1 harboring Y181C mutant infected in human Hela-JC53 cells assessed as inhibition of viral replication by luciferase reporter gene assay relative wild type HIV1. In kind it is functional. For orientation: In a reporter assay the amount or activity of a reporter protein is the signal.

The test system of data set [4] is Human immunodeficiency virus 1. In words: Antiviral activity against wild type HIV1 infected in human Hela-JC53 cells assessed as inhibition of viral replication by luciferase reporter gene assay. In kind it is functional, organism-based. The note with it: Human immunodeficiency virus 1, Hela-JC53.
Data set [5] concerns Human immunodeficiency virus 1. In words: Antiviral activity against NNRTI-resistant HIV1 harboring K103N mutant infected in human Hela-JC53 cells assessed as inhibition of viral replication by luciferase reporter gene assay relative wild type HIV1. It is filed as functional.
The nature of data set [6]: Selectivity index, ratio of CC50 for human MT4 cells to EC50 for HIV1 3B. It is filed as toxicity, cell-based. The note with it: read-out: Ratio CC50/EC50. The procedure, abridged: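 Selectivity index = CC50 (mock-infected MT-4 cells) / EC50 (IIIB or ROD protection). Both values come from the same 5-day MTT assay run in parallel triplicate wells.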
Data set [7] is described as follows: Cytotoxicity against human MT4 cells assessed as cell viability by MTT assay. It is filed as cell-based. The method, boiled down: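 Mock-infected MT-4 cells at 6 × 10⁵ cells/mL, run in parallel triplicate wells with the infected series. Compounds given as serial five-fold dilutions. MTT viability read spectrophotometrically at day 5.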
For orientation: Tetrazolium assays rely on reduction of a dye to a coloured formazan, in cell work by metabolically active cells.

The test system of data set [8] is Human immunodeficiency virus 2. In words: Antiviral activity against HIV2 ROD infected in human MT4 cells assessed as virus-induced cytopathic effect by MTT assay. In kind it is functional, organism-based. The note with it: Human immunodeficiency virus 2, ISOLATE ROD. The procedure, abridged: (§1)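 MT-4 cells, resuspended at 6 × 10⁵ cells/mL, infected with HIV-1 IIIB or HIV-2 ROD at 100–300 CCID50. Compounds added at assay start as serial five-fold dilutions in triplicate wells. Viability read spectrophotometrically by MTT 5 days after infection.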

Data set [9] has as its system Human immunodeficiency virus 1. In words: Antiviral activity against HIV1 3B infected in human MT4 cells assessed as virus-induced cytopathic effect by MTT assay. In kind it is functional, organism-based. Conditions: Human immunodeficiency virus 1, 3B. The method, boiled down: as §1

In the case of `Cc1cc(C)c(Oc2cc(Nc3ccc(C#N)cc3)nc3ccnn23)c(C)c1`, in data set [1], the IC50 was 2260 nM.
`Cc1cc(C#N)cc(C)c1Oc1nc(Nc2ccc(C#N)cc2)nc2[nH]ccc12`: the selectivity ratio in [2] was over 50000. The “fold change (FC)” value in data set [3] and in data set [5] was 11 each time. For the same compound, the EC50 in [4] worked out at 0.9 nM.
Regarding `Cc1cc(C#N)cc(C)c1Oc1nc(Nc2ccc(C#N)cc2)nc2cc[nH]c12`, the selectivity ratio in [2] was over 50000. Further, the “fold change (FC)” value in data set [3] and in data set [5] was 3.8 throughout. Besides, in data set [4], the EC50 worked out at 0.8 nM.
With `CC(C)Nc1cccnc1N1CCN(C(=O)c2cc3cc(NS(C)(=O)=O)ccc3[nH]2)CC1` [DELAVIRDINE], the selectivity ratio in data set [6] was over 277. Also, the CC50 in [7] was over 43800 nM.
For the compound `Cc1cc(C#N)cc(C)c1Oc1nc(Nc2ccc(C#N)cc2)nc(N)c1Br` [ETRAVIRINE], the 50% effective concentration (EC50) in [8] was determined as 11 nM. Also, the half-maximal cytotoxic concentration (CC50) in data set [7] was over 4600 nM.
Take `Cc1ccnc2c1NC(=O)c1cccnc1N2C1CC1` [NEVIRAPINE]: the 50% effective concentration (EC50) in data set [9] came to 170 nM. Besides, the half-maximal cytotoxic concentration (CC50) in [7] was over 15000 nM.

In general, IC50 refers to the concentration that gives 50% inhibition. One may read the EC50 as the concentration at which the effect is half-maximal. As usually defined, the CC50 is the concentration giving 50% cytotoxicity.
